Measurements pooled from the literature.
Compare with care: the assays were run in different laboratories.
PDE10A: cAMP and cAMP-inhibited cGMP 3',5'-cyclic phosphodiesterase 10A (PDE10A, Homo sapiens, UniProt Q9Y233)
DRD3: D(3) dopamine receptor (DRD3, Homo sapiens, UniProt P35462)

COc1ccc2oc(-c3ccc4nc(N)oc4c3)c/c(=N\c3ccccc3NC(=O)CCN)c2c1  remaining binding (Discoidin domain-containing receptor 2 (DDR2, Homo sapiens, UniProt Q16832); binding; 1 µM): 85%
COc1ccc(Cc2nccc3cc(OC)c(OC)cc23)cc1  inhibition (PDE10A; enzyme activity, inhibitor, FP; 0.1 µM): 38%
C1=C/COCc2cc(ccc2OCCN2CCCC2)Nc2nccc(n2)-c2cccc(c2)COC/1  remaining binding (AP2-associated protein kinase 1 (AAK1, Homo sapiens, UniProt Q2M2I8); binding; 0.1 µM): 52%
Cc1[nH]c(C)c(S(=O)(=O)Nc2ccc(C(F)(F)F)c(Cl)c2Cl)c1C(=O)N1CCC(F)(F)C1  Emax (DRD3; β-arrestin recruitment, agonist; 90 min): 105%
CCOC(=O)[C@@]12C[C@@H]1[C@@H](n1cnc3c(NCCCCc4ccccc4)nc(C#Cc4ccc(Cl)s4)nc31)[C@H](O)[C@@H]2O  inhibition (Sodium-dependent dopamine transporter (SLC6A3, Homo sapiens, UniProt Q01959); ligand displacement, radioligand; 10 µM): 9%
[2H]C1([2H])CCC([2H])([2H])N1C(=O)c1c(C)[nH]c(C)c1S(=O)(=O)Nc1ccc(C(F)(F)F)c(Cl)c1  Emax (DRD3; β-arrestin recruitment, agonist; 90 min): 92%
COc1ccc(Cc2ccnc3ccccc23)cc1OC  inhibition (PDE10A; enzyme activity, inhibitor, FP; 0.1 µM): 11%
Cc1[nH]c(C)c(S(=O)(=O)Nc2ccc(Cl)c(C(F)(F)F)c2)c1C(=O)N1CCC(F)(F)C1  Emax (DRD3; β-arrestin recruitment, agonist; 90 min): 109%
COc1cc2ncnc(Cc3ccnc(-c4ccccc4)c3)c2cc1OC  inhibition (PDE10A; enzyme activity, inhibitor, FP; 0.1 µM): 58%
CCCCC(=O)Nc1ccc(-c2ccc3ncn(CCC)c(=O)c3c2)cn1  remaining binding (Leukocyte tyrosine kinase receptor (LTK, Homo sapiens, UniProt P29376); binding, competition with immobilised ligand; 0.5 µM): 100%
Cc1[nH]c(C)c(S(=O)(=O)Nc2cc(Cl)cc(Cl)c2Cl)c1C(=O)N1CCC(F)(F)C1  Emax (DRD3; β-arrestin recruitment, agonist; 90 min): 103%
COc1ccc2nccc(Cc3cccc(-c4ccccc4)c3)c2c1  inhibition (PDE10A; enzyme activity, inhibitor, FP; 0.1 µM): 5%
